Measurements published in PubChem BioAssay AID463186 (The Scripps Research Institute Molecular Screening Center, 2010).
Active and inactive are the calls of the source.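 The calls were made as follows: active = mean luminescence fold change over vehicle of at least 10; inactive = the rest.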

Molecular target: G2/mitotic-specific cyclin-B1 (Homo sapiens) (UniProt P14635)
Assay: cyclin B1-luciferase fusion stabilization in HeLa – cell-based, luminescence, powder samples, selectivity assay for Wee1 degradation inhibitor project, late-stage follow-up (AID 463186)
Conditions: HeLa cyclin B-luciferase stability, at 0.1 µM, hits give high values
Summary of the method: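 System: HeLa cells transiently expressing cyclin B–luciferase fusion reporter | Doses: Single nominal dose of 100 nM (0.1 µM) per compound | Timing: 48 h transfection, then 20 h compound exposure at 37 °C | Technique: Luminescence of luciferase reporter | Read-out basis: Mean fold-change in luminescence relative to DMSO-treated cells | Repeats: Four replicate wells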

Sequence of G2/mitotic-specific cyclin-B1 (Homo sapiens) (P14635 whole entry, looked up, the tested form may be a part): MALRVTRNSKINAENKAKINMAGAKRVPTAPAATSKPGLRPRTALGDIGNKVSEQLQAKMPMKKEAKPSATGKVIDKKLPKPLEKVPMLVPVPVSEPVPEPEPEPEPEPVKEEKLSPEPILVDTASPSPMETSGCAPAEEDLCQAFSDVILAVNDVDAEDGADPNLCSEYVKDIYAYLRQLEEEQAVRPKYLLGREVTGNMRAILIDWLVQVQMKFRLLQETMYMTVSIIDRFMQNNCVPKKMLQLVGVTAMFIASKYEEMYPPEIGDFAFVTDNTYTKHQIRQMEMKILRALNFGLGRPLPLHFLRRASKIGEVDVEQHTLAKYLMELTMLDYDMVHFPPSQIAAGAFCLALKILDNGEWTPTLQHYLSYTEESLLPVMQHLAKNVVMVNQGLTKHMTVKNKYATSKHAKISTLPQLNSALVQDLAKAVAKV

fold change	SMILES
2.62 (inactive)	O=[N+]([O-])c1cccc2[nH]c(CNc3nc(N4CCOCC4)nc4c3ncn4-c3ccsc3)nc12
4.15 (inactive)	c1ccc2[nH]c(CNc3nc(N4CCOCC4)nc4c3ncn4-c3ccsc3)nc2c1
